SIRT5 inh = SIRT5 desuccinylase inhibitors, primary screen, biochemical, fluorescence imaging, single point, set 5; hit rate 1.1% among 330,000; NAD-dependent protein deacylase sirtuin-5, mitochondrial (Homo sapiens), Q9NXA8; AID 652115, 2013; Purified SirT5, succinyl-peptide AMC, trypsin-coupled fluorescence; inhibition, % at 15 µM; in the data active = inhibition above about 15%
Target sequence (Q9NXA8 whole entry, looked up): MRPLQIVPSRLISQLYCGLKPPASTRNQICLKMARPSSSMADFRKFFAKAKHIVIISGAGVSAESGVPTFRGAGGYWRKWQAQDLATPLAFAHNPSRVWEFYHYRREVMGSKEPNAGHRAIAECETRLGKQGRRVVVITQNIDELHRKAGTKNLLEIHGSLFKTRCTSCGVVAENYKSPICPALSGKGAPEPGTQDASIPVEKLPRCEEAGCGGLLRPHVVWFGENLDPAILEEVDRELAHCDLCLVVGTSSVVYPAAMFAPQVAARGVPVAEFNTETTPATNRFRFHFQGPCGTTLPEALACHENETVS
rRNA inh HTS = reduced GFP signal of wild-type E. coli, primary screen, bacterial rRNA inhibitor project, GFP/RFP fluorescence, OD600, single point | E. coli WT GFP vs humanized-ribosome RFP mutants, 24 h; stronger effect = lower value; DMSO median 0, no signal -100 | GFP signal change (wild-type ribosome), % (test concentration not listed) | hit rate 1.6% among 350,000;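 active = significant combined selectivity score with lowered wild-type GFP, culture density cut under 30%, mutant RFP and density less affected; inactive = any of these conditions unmet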
CFTR F508del cor = F508del CFTR correction, initial screen, CFBE line, single point | hit rate 0.36% among 350,000 | activity (quench increase), % at 7.58 µM | CFBE cells, YFP halide quenching; stimulated with forskolin plus potentiator P3; % fluorescence drop versus neutral controls | AID 720511, 2013;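 active = mean added fluorescence quench of at least 8% versus neutral control, with both replicates also reaching 8%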;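 also: cells transiently co-express mutant CFTR-F508del with the halide-sensitive YFP; corrector assay measuring rescue of mutant channel to the surface after 24 h compound exposure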
ERAP1 inh = human ERAP1 aminopeptidase inhibitors, primary screen, biochemical, single point, plate reader; inhibition, % at 10.7 µM; hit rate 0.15% among 340,000; Endoplasmic reticulum aminopeptidase 1 (Homo sapiens), Q9NZ08; recombinant ERAP1, Leu-AMC fluorescence, 60 min;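 active = mean replicate inhibition of at least 30%, or all replicates individually reaching that 30% level; inactive = mean below 30% and not every replicate reaching it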
S100A4 inh HTS = inhibitors of S100A4-myosin IIA peptide binding, primary screen, biochemical, fluorescence polarization, TAMRA-MyoIIA peptide; Protein S100-A4 (Homo sapiens), P26447; inhibition, % at 10.7 µM; hit rate 0.14% among 360,000; AID 652163, 2013;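 active = mean inhibition of at least 70% across replicates, with every replicate also reaching that level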
Target sequence (P26447 whole entry, looked up): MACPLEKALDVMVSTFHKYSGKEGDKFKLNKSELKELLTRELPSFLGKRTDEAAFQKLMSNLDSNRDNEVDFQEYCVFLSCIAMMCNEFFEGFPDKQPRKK
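Material: human S100A4 monomer with TAMRA-labelled myosin IIA peptide; buffer or medium: HEPES pH 7.2 with CaCl2, KCl, NaCl, DTT, Triton; compound dosing: one concentration per compound; schedule: 5 min incubation before reading; benchmarks: neutral control DMSO, positive control TFP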
Large screens that a line does not name were inactive; ! = not active in a repeat. Rows were chosen to be rich in hits. Some 3.1% of all compounds tested hit in one or more screens of this group.

C[C@H](CO)N1C[C@H](C)[C@H](CN(C)C(=O)[C@H](C)c2ccccc2)OCc2ccccc2-c2c(n(C)c3ccccc23)C1=O	none
CN1c2ccc(-c3cccc(F)c3)cc2[C@H]2[C@H](CCN2C(=O)c2ccccc2F)[C@H]1CO	S100A4 inh HTS 89
CCOC(=O)c1ccccc1NC(=O)COC(=O)CN1C(=O)NC2(CCCC2)C1=O	rRNA inh HTS -32
O=C(COC(=O)c1ccc(-c2ccc([N+](=O)[O-])cc2)o1)NC(=O)NC1CCCCC1	rRNA inh HTS -33 (no result: CFTR F508del cor)
O=C(Nc1ccc(Cl)cc1Cl)Nn1cnnc1	none
O=C(Cc1c(F)cccc1Cl)Nc1ccccc1N1CCCCC1	none
CC(=O)c1ccc(NC(=O)COC(=O)CC2CC3CCC2C3)cc1 (stereo not given)	none
Cc1ccccc1Nc1nnc(SCC2CCCCO2)s1 (stereo not given)	rRNA inh HTS -22 (no result: CFTR F508del cor)
Cc1ccc(NC(=O)CN2C(=O)N/C(=C/c3cc(C)n(-c4ccc(C(=O)O)cc4)c3C)C2=O)cc1	SIRT5 inh 26
CO[C@H]1CN(C)C(=O)c2ccc(NS(=O)(=O)c3ccccc3)cc2OC[C@H](C)N(Cc2cccnc2)C[C@@H]1C	S100A4 inh HTS 79.4
O=C1/C(=C/c2ccc(O)cc2)SC(=S)N1CC1CCCO1 (stereo not given)	rRNA inh HTS -24
CCOC(=O)[C@]12CCCC=C1N(Cc1cccc3ccccc13)C(=O)[C@H](CC(=O)NCc1cccc(C(F)(F)F)c1)C2	CFTR F508del cor 11 (no result: rRNA inh HTS)
CCCC#Cc1ccc2c(c1)O[C@@H](CN(C)S(=O)(=O)c1cccc(F)c1)[C@@H](C)CN([C@H](C)CO)S2(=O)=O	none
O=C1C=C(NCCc2cc(Br)c(O)c(Br)c2)C(=O)c2ncccc21	rRNA inh HTS -27, CFTR F508del cor 16
CC1CC(=O)N(c2ccc(NCCc3ccc(O)cc3)c([N+](=O)[O-])c2)C1=O (stereo not given)	rRNA inh HTS -21.6
CCCN1C[C@H](C)[C@@H](OC)CN(C)C(=O)c2cc(NS(=O)(=O)c3ccccc3)ccc2OC[C@H]1C	SIRT5 inh 31.5 (no result: ERAP1 inh)
Cc1ccc(C2(C)NC(=O)N(CC(=O)NC3CCCCC3)C2=O)cc1 (stereo not given)	none
COc1ccc(S(=O)(=O)N(C)C[C@@H]2OCCCC[C@@H](C)Oc3ccc(NC(=O)Nc4ccc(F)cc4)cc3C(=O)N([C@@H](C)CO)C[C@@H]2C)cc1	SIRT5 inh 17
COc1ccc(S(=O)(=O)N(C)C[C@@H]2OCCCC[C@H](C)Oc3ccc(NC(=O)Nc4ccc(F)cc4)cc3C(=O)N([C@H](C)CO)C[C@@H]2C)cc1	none
Cc1noc(C)c1NC(=O)N(C)C[C@H]1OCCCC[C@H](C)Oc2ccc(NS(=O)(=O)c3c(C)noc3C)cc2C(=O)N([C@H](C)CO)C[C@@H]1C	none
COc1ccccc1/C=C1\SC(=S)N(CCC(=O)NCCCn2ccnc2)C1=O	rRNA inh HTS -24
CN1CCN(CCC(=O)N2c3ccccc3Sc3ccc(Cl)cc32)CC1	none (no result: CFTR F508del cor)
C[C@H]1CN([C@@H](C)CO)S(=O)(=O)c2ccc(C#CCN(C)C)cc2O[C@H]1CN(C)C(=O)C1CCCCC1	none
CN(CC(=O)Nc1ccccc1Cl)C(=O)c1cccc(S(=O)(=O)N2CCN(c3ccccc3)CC2)c1	none
NNc1nc2c(-c3ccc(Cl)cc3)nnn2c2ccccc12	none
CC(C)CC#Cc1ccc([C@H]2[C@H](CO)N3C(=O)CN(S(=O)(=O)c4ccccc4)C[C@@H]23)cc1	none
COc1ccccc1NC(=O)N[C@H]1CC[C@@H](CCn2cc(-c3cccnc3)nn2)O[C@@H]1CO	none
COc1cccc(Sc2ccccc2/C=N/NC(N)=O)c1	CFTR F508del cor 8.8
COc1ccccc1Nc1nc(C)c(C(=O)Nc2ccccc2)s1	rRNA inh HTS -32.2
O=C([C@@H]1[C@@H](CO)[C@@H]2Cn3c(cccc3=O)[C@@H]2N1Cc1ccccc1Cl)N1CCOCC1	none
C[C@@H]1CN([C@H](C)CO)C(=O)c2cc(NS(=O)(=O)c3cccs3)ccc2O[C@@H](C)CCCCO[C@H]1CN(C)Cc1ccc(C(=O)O)cc1	none
Cc1ccc(S(=O)(=O)Nc2ccc3c(c2)C(=O)N([C@H](C)CO)C[C@@H](C)[C@H](CN(C)S(C)(=O)=O)OCCCC[C@@H](C)O3)cc1	S100A4 inh HTS 125
CCCCOc1ccc(/C=C/C(=O)OCC(=O)N2CC(=O)Nc3ccccc32)cc1OCC	SIRT5 inh 17
CC1CC(=O)N(c2ccc(NCCc3ccccc3)c([N+](=O)[O-])c2)C1=O (stereo not given)	none
O=C(C[C@H]1CC[C@H](NC(=O)Nc2ccc3c(c2)OCO3)[C@H](CO)O1)NCc1ccc(Cl)cc1	none
O=S(=O)(c1cccc(-c2csc(N/N=C/c3ccco3)n2)c1)N1CCOCC1	rRNA inh HTS -23.3
Oc1[nH]c2ccc(Br)cc2c1N=NC(=S)Nc1ccc(F)cc1	CFTR F508del cor inconclusive (no result: ERAP1 inh)
C[C@@H]1CN([C@H](C)CO)C(=O)Cc2cc(NC(=O)Cc3ccccc3)ccc2O[C@@H]1CN(C)Cc1ccc(C(=O)O)cc1	none
O=C(Nc1ccc(F)cc1)Nc1ccc2c(c1)[C@H]1C[C@H](CC(=O)N3CCOCC3)O[C@H](CO)[C@H]1O2	none
CCCc1cn(CC[C@H]2CC[C@@H](NC(=O)Cc3cccnc3)[C@H](CO)O2)nn1	none
N#C[C@@H]1[C@@H](c2ccccc2)[C@H](CO)N1C(=O)Nc1cccc(F)c1	none
CC(=O)NCCn1c(C)cc2ccccc21	none
C[C@@H]1CCCCO[C@H](CN(C)C(=O)c2ccccc2)[C@H](C)CN([C@@H](C)CO)C(=O)c2cc(N(C)C)ccc2O1	none
CC[C@H]1C/C=C\Cc2ccccc2[C@@H](C(=O)C[C@@H](O)CC(C)=O)OC1=O	SIRT5 inh 18
CCOc1ccccc1OCCCC(=O)N1CCN(S(=O)(=O)c2cc(F)ccc2F)CC1	rRNA inh HTS -20
O=C(NCCc1ccccc1)c1cc([N+](=O)[O-])ccc1N1CCOCC1	none
CC(C)NC(=O)N(C)C[C@@H]1OCCCC[C@@H](C)Oc2ccc(NC(=O)C3CCCCC3)cc2C(=O)N([C@@H](C)CO)C[C@@H]1C	none
Cc1csc2c(N3CCN(C(=S)Nc4ccc(F)cc4F)CC3)ncnc12	rRNA inh HTS -26.5 (no result: CFTR F508del cor)
Cc1ccc(C)c(N)c1	none (no result: SIRT5 inh)
Nc1ccc2nc(SCc3cccc(F)c3)sc2c1	rRNA inh HTS -31 (no result: CFTR F508del cor)
COc1cc(C(C)=O)ccc1OCc1cn(CC(=O)c2ccc(O)cc2)nn1	SIRT5 inh 21
COc1ccc(Nc2nc(C(=O)NCc3ccco3)cs2)cc1	rRNA inh HTS -44.4
COc1ccc(S(=O)(=O)N2CCCCCC2)cc1C(=O)N(C)CC(=O)Nc1ccc(F)cc1	SIRT5 inh 20
O=C(COC(=O)CC1CC2CCC1C2)Nc1ccc(F)cc1 (stereo not given)	SIRT5 inh 112
O=C(CCCN1C(=O)/C(=C/c2ccccc2Cl)SC1=S)N1CCCC1	rRNA inh HTS -40
